Sampled rows, rich in hits. Any-hit rate of the full collection: about 3.5%.
PGC1a acetyl inh – lowers PGC1a acetylation signal in U2OS cells; AlphaScreen anti-acetyl-lysine; with virally co-expressed GCN5 acetyltransferase; inhibition, % at 15.6 µM; hit rate 0.17% among 350,000;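 active = every replicate shows inhibition of at least 40%; inconclusive = mean inhibition at least 40% but some replicate below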;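 note: 0% = neutral control wells and 100% = positive control wells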
PglD inh – PglD (C. jejuni) enzyme inhibition; purified PglD enzyme, DTNB colorimetric CoA detection; inhibition, % at 12.5 µM; hit rate 0.098% among 360,000; in the data active = inhibition above about 16%, passing the limit was not always enough; inconclusive = no clear call, values can overlap the other calls
rRNA inh HTS – inhibitors of bacterial rRNA selective over humanized ribosomes; E. coli WT GFP vs humanized-ribosome RFP mutants, fluorescence, 24 h; active compounds read low; DMSO median 0, no signal -100; GFP signal change (wild-type ribosome), % (test concentration not listed); hit rate 1.6% among 350,000; AID 720706;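 active = significant combined selectivity score with lowered wild-type GFP, culture density cut under 30%, mutant RFP and density less affected; inactive = any of these conditions unmet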
HIV Env fusion – blocks HIV Env-driven cell-cell fusion; hit rate 1.1% among 360,000; HeLa-JRFL Env/CEM21 cell fusion, luciferase; AID 651610; inhibition, % at 12.3 µM;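 active = mean replicate inhibition score of at least 50 and every replicate individually at or above 50; inconclusive = only one of the two criteria met; inactive = mean below 50 and not all replicates reaching 50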;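 note: 0% = plate neutral controls and 100% = maraviroc near 300 nM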
DENV2 CPE – protects cells from dengue virus 2 cytopathic effect | DENV2-infected cells, cytopathic effect rescue, plate reader | hit rate 1.7% among 350,000 | AID 651640 | CPE inhibition, % at 9.99 µM; in the data active = CPE inhibition above about 20%, passing the limit was not always enough; inconclusive = no clear call, values can overlap the other calls; tested in BHK-21 cells;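 note: 0% = median of neutral control wells and 100% = median of positive control wells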
FN deposit inh – fibronectin deposition inhibition; inhibition, % at 12.6 µM; hit rate 0.086% among 350,000; AH1F fibroblasts, Alexa488-fibronectin deposition fluorescence, overnight;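 active = mean inhibition across replicates of 30% or more, regardless of how many single replicates reach that level; inconclusive = mean under 30% yet at least half of replicates reach 30%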;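 note: positive control wells lacked labelled fibronectin entirely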
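Assay system: AH1F fibroblast monolayer, labelled fibronectin deposition. Amount: 10000 cells per well. Also added: labelled fibronectin 24 nM. Compound: single-point pinned compound. Incubation: cell attachment 1 h, compound and FN exposure overnight. Detection: fluorescence after three HBSS washes, excitation 485 nm, emission 525 nm. Read-out: inhibition of fibronectin deposition signal.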
AID977621 – wild-type E. coli growth inhibition versus H69 humanized strain – H69 mutant RFP, wild-type GFP, cherry-pick, dose response | fluorescence, 24 h | AID 977621 | 1,900 tested, under 10 active | activity change, negative = inhibition at 50 µM | shares compounds with rRNA inh HTS;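 active = Wild-type ribosome reporter drop at least double the humanized mutant ribosome reporter drop, growth loss under a set limit; inconclusive = no clear call, values can overlap the other calls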;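 note: wild-type GFP and H69 mutant RFP strains grown together 50/50 in each well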
AID977628 – E. coli growth inhibition, wild-type GFP versus h24 humanized RFP strain, dose response, h24 mutant RFP vs wild-type GFP, cherry-pick | shares compounds with rRNA inh HTS | E. coli WT GFP strain growth, fluorescence, 24 h | activity change, negative = inhibition at 50 µM | 1,900 tested, under 10 active;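 active = compound lowering the normal-ribosome reporter at least twice as much as the humanized-ribosome reporter, growth loss under a set limit; inconclusive = no clear call, values can overlap the other calls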;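 note: wild-type GFP and h24 humanized RFP strains co-cultured 1 to 1 per well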
* hit, by the source's call; ? = inconclusive; nt = no result given; [ ] = remark or other dose.

SMILES | PGC1a acetyl inh | PglD inh | rRNA inh HTS | HIV Env fusion | DENV2 CPE | FN deposit inh | AID977621 | AID977628
Cc1cccc(NC(=S)N2CCN(c3ccccn3)CC2)c1 | -8 | 7 | 11 | -14 | -2 | -14 | nt | nt
CO[C@@H]1CN(C)C(=O)c2ccc(NC(=O)C3CC3)cc2OC[C@H](C)N(CCC(F)(F)F)C[C@@H]1C | nt | 0 | -5 | nt | 3 | 8 | nt | nt
Cc1cc2nc(SCC(=O)O)nc(C)c2cc1C | -4 | 7 | -17* | nt | 8 | nt | -16 | nt
COc1ccc2oc(C(=O)NCC3CCCO3)c(C)c2c1 (centres undefined) | 2 | 0 | 1 | -29 | 6 | -9 | nt | nt
CN(C)C(=O)C1C2NC(=S)N(c3cccc(Cl)c3)C1(C)Oc1ccc(Cl)cc12 (centres undefined) | -9 | -3 | -22* | 12 | nt | nt | -2.2 | nt
O=C(Nc1ccc2c(c1)OCO2)N[C@@H]1CC[C@@H](CCNC(=O)C2CCCCC2)O[C@@H]1CO | 0 | -2 | 1 | -15[16.7 µM] | 6 | nt | nt | nt
COc1ccc(CNC(=O)CSCc2c(F)cccc2Cl)cc1 | 5 | -3 | -27* | 12 | 15 | 2 | -2.6 | nt
CCN(C(=O)COC(=O)c1cn(-c2ccccc2)nc1-c1ccccc1)C1CCS(=O)(=O)C1 (centres undefined) | -2 | nt | -39* | -5 | 4 | 2 | -24 | -12
O=C(c1ccc(Cl)c(S(=O)(=O)N2CCCCCC2)c1)N1CCCCC1 | nt | 8 | -21 | -3 | -4 | -3 | nt | nt
C=CCN(CC=C)C(=O)c1ccc2nc(Cc3ccc(OC)c(OC)c3)oc2c1 | 5 | -1 | -33* | 6 | 0 | 0 | nt | ?
COc1ccc(-c2cc(C(=O)Nc3ccc(C(N)=O)cc3)c3ccccc3n2)cc1OC | nt | nt | -26* | 9 | 4 | nt | -8.5 | -5.4
CC(C)NC(=O)N(C)C[C@H]1Oc2ccc(NC(=O)Cc3cn(C)c4ccccc34)cc2CC(=O)N([C@@H](C)CO)C[C@@H]1C | 1 | 1 | 2 | 11[16.7 µM] | -2 | -3 | nt | nt
CCCNC(=O)N1c2ccccc2Sc2ccccc21 | nt | nt | -18 | -1 | 1 | -8 | nt | nt
COc1ccc(-c2coc3c(C)c4oc(=O)c(CCC(=O)O)c(C)c4cc23)cc1 | nt | 5 | nt | nt | nt | nt | nt | nt
O=C(NC1CCCC1)c1ccc([N+](=O)[O-])s1 | nt | nt | -20* | 1 | -4 | -5 | -17 | -3.9
O=C(CSc1nnc(COc2cccc3cccnc23)o1)c1ccc(F)cc1 | nt | 6 | -25* | nt | -2 | nt | 2.1 | -6.4
COc1ccc(NC(=O)c2ccc(COc3ccccc3Br)o2)c(OC)c1 | 3 | -1 | -16* | 17 | 4 | 11 | -12 | -0.85
Fc1ccc(-c2nc3ccncc3[nH]2)cc1 | 7 | 9 | nt | -37 | nt | -15 | nt | nt
COc1cc(OC)nc(Oc2ccccc2C(=O)Oc2ccc(C)cc2)n1 | -4 | 4 | -24* | nt | -3 | nt | -21 | nt
CC(C)NC(=O)N1[C@H](CO)[C@@H](c2ccccc2)[C@@H]1CN(C)C(=O)c1ccccc1 | 8 | 2 | 1 | nt | ? | nt | nt | nt
Brc1cc2c(cc1Br)OCCOCCOCCO2 | -16 | -1 | -24* | 4 | -1 | 5 | ? | nt
COc1cccc(S(=O)(=O)N2CCCCN3[C@H](C2)[C@@H](c2ccc(C#CC(C)C)cc2)[C@@H]3CO)c1 | -7 | -1 | 6 | nt | 11 | nt | 2.2 | -6.3
O=C(C[n+]1ccc(Cc2ccccc2)cc1)Nc1ccc([N+](=O)[O-])cc1Cl | nt | nt | -31* | -9 | 1 | -8 | -6.5 | -6.8
O=C(CSc1nc2ccccc2n1S(=O)(=O)c1cccc([N+](=O)[O-])c1)NCCc1ccccc1 | nt | nt | -33* | 73* | -4 | -6 | -6.5 | -8.4
CCCCC(=O)N(Cc1ccc2c(c1)OCO2)Cc1nc2ccccc2c(=O)[nH]1 | nt | nt | -23* | -22 | 1 | 0 | nt | -3.8

Bioassay records from PubChem.
